Assay results published in ChEMBL document CHEMBL1944532, “Synthesis and evaluation of anticancer activity of some novel 6-aryl-2-(p-sulfamylphenyl)-pyridazin-3(2H)-ones” (Eur J Med Chem, 2012).
Activity calls are given as the source filed them. No cut-off for these calls is given here.

Tests used:
[1] = tested on: HCC 2998; assay: Cytotoxicity against human HCC2998 cells assessed as cell growth at 10 uM after 48 hrs by SRB assay; type: functional; conditions: HCC 2998, 48 h, read-out: Activity
How it was run: (§1)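 NCI primary single-dose screen at 10^-5 M against the ~60 human tumour cell line panel. Cells grown in RPMI-1640 with 5% fetal calf serum and 2 mM L-glutamine and pre-incubated 24 h before compound addition. Compound added from DMSO solution with 48 h exposure. Growth read by sulforhodamine B protein staining.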

[2] = tested on: ACHN; assay: Cytotoxicity against human ACHN cells after 48 hrs by SRB assay; type: functional
How it was run: (§2)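 NCI ~60-line panel in RPMI-1640 with 5% fetal calf serum and 2 mM L-glutamine, pre-incubated 24 h. Compound in DMSO tested at five 10-fold concentrations (10^-4 to 10^-8 M) with 48 h continuous exposure. Growth measured by sulforhodamine B protein assay. GI50 (50% net growth inhibition), TGI (total inhibition) and LC50 (50% net cell death) derived from dose-response.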

[3] = tested on: CAKI-1; assay: Cytotoxicity against human Caki1 cells assessed as cell growth at 10 uM after 48 hrs by SRB assay; type: functional; conditions: CAKI-1, 48 h, read-out: Activity; how it was run: as §1
[4] = tested on: Hs-578T; assay: Cytotoxicity against human Hs578T cells assessed as cell growth at 10 uM after 48 hrs by SRB assay; type: functional; conditions: read-out: Activity; how it was run: as §1
[5] = tested on: NCI-H322M; assay: Cytotoxicity against human NCI-H322M cells assessed as cell growth at 10 uM after 48 hrs by SRB assay; type: functional; conditions: read-out: Activity
How it was run: (§3)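 NCI primary single-dose screen at 10^-5 M against the full panel of about 60 human tumor cell lines. Cells were in RPMI-1640 with 5% fetal calf serum and 2 mM L-glutamine and preincubated 24 h. Compound was given in DMSO with 48 h exposure. Growth was estimated by sulforhodamine B protein assay.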

[6] = tested on: A549; assay: Cytotoxicity against human A549/ATCC cells after 48 hrs by SRB assay; type: functional; conditions: A549, 48 h; how it was run: as §2
[7] = tested on: M14; assay: Cytotoxicity against human M14 cells after 48 hrs by SRB assay; type: functional; conditions: M14, 48 h
How it was run: (§4)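 NCI five-dose screen on the ~60-line human tumor panel. Cells grown in RPMI-1640 with 5% fetal calf serum and 2 mM L-glutamine, seeded at line-dependent density and preincubated 24 h. Compound added from DMSO at 10-fold dilutions from 10^-4 to 10^-8 M, continuous exposure 48 h. Growth read by sulforhodamine B protein stain. GI50, TGI and LC50 derived per line.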

[8] = tested on: SR; assay: Cytotoxicity against human SR cells assessed as cell growth at 10 uM after 48 hrs by SRB assay; type: functional; conditions: read-out: Activity
How it was run: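 NCI primary one-dose screen at 10^-5 M against the full panel of about 60 human tumour cell lines, run to the NCI Drug Evaluation Branch protocol.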

[9] = tested on: MDA-MB-435; assay: Cytotoxicity against human MDA-MB-435 cells after 48 hrs by SRB assay; type: functional; conditions: MDA-MB-435, 48 h; how it was run: as §4
[10] = tested on: OVCAR-5; assay: Cytotoxicity against human OVCAR5 cells assessed as cell growth at 10 uM after 48 hrs by SRB assay; type: functional; conditions: OVCAR-5, 48 h, read-out: Activity; how it was run: as §3
[11] = tested on: BT-549; assay: Cytotoxicity against human BT549 cells assessed as cell growth at 10 uM after 48 hrs by SRB assay; type: functional; conditions: BT-549, 48 h, read-out: Activity; how it was run: as §1
[12] = tested on: CCRF-CEM; assay: Cytotoxicity against human CCRF-CEM cells assessed as cell growth at 10 uM after 48 hrs by SRB assay; type: functional; conditions: read-out: Activity; how it was run: as §1
[13] = tested on: MDA-MB-231; assay: Cytotoxicity against human MDA-MB-231/ATCC cells after 48 hrs by SRB assay; type: functional; conditions: MDA-MB-231, 48 h; how it was run: as §4
[14] = tested on: LOX IMVI; assay: Cytotoxicity against human LOXIMVI cells after 48 hrs by SRB assay; type: functional; how it was run: as §4
[15] = tested on: HCT-15; assay: Cytotoxicity against human HCT15 cells assessed as cell growth at 10 uM after 48 hrs by SRB assay; type: functional; conditions: HCT-15, 48 h, read-out: Activity; how it was run: as §1
[16] = tested on: MDA-MB-435; assay: Antitumor activity against human MDA-MB-435 cells implanted in mouse dosed qd for 4 days by formazan dye-based hollow fiber assay; type: functional, organism-based
How it was run: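 Cells grown inside polyvinylidene fluoride hollow fibers; each line implanted into both intraperitoneal and subcutaneous compartments in mice. Compound given ip at two doses on a QD x 4 schedule. Fibers then recovered and viable cell mass measured by formazan dye conversion. Scored 2 per dose giving ≥50% reduction in viable cell mass (%T/C 50).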

With `CCc1ccc(-c2ccc(=O)n(-c3ccc(S(N)(=O)=O)cc3)n2)cc1` the growth at 10 µM [1] was 53.9%, the GI50 [2] was 10.5 µM and the CC50 ([2]; read-out: pLC50 (the source's name) (converted)) was greater than 100 µM. The TGI ([2]; read-out: pTGI) was greater than 100 µM, the growth at 10 µM [3] was 36.6% and the growth at 10 µM [4] was 28.6%. It also gave a growth at 10 µM [5] of 115%, an LC50 [6] greater than 100 µM and a GI50 ([6]; read-out: GI50) of 2.58 µM. For the same molecule, the GI50 ([6]; read-out: pGI50 (converted)) was 2.57 µM, the TGI ([6]; read-out: pTGI) was greater than 100 µM and the LC50 [7] was greater than 100 µM. It also gave a GI50 ([7]; read-out: GI50) of 0.335 µM, a GI50 ([7]; read-out: pGI50 (converted)) of 0.339 µM and a TGI ([7]; read-out: pTGI (converted)) of 4.9 µM. For the same molecule, the growth at 10 µM [8] was -11.9%, the LC50 [9] was greater than 100 µM and the GI50 ([9]; read-out: GI50) was 0.223 µM. For the same molecule, the GI50 ([9]; read-out: pGI50 (converted)) was 0.224 µM, the TGI ([9]; read-out: pTGI (converted)) was 2.19 µM and the growth at 10 µM [10] was 91.6%. The growth at 10 µM [11] was 7.69%, the growth at 10 µM [12] was 27.9% and the LC50 [13] was greater than 100 µM. It also gave a GI50 ([13]; read-out: GI50) of 12.1 µM, a GI50 ([13]; read-out: pGI50 (converted)) of 12 µM and a TGI ([13]; read-out: pTGI) greater than 100 µM. The LC50 [14] was greater than 100 µM, the GI50 ([14]; read-out: GI50) was 5.27 µM and the GI50 ([14]; read-out: pGI50 (converted)) was 5.25 µM. The TGI ([14]; read-out: pTGI) was greater than 100 µM, the growth at 10 µM [15] was 29.7% and the Activity [16] was “inactive”.
